This passage reports MIC results from ChEMBL document CHEMBL1817584, “Synthesis of novel fluconazoliums and their evaluation for antibacterial and antifungal activities” (2011).

What all share (format): functional
The subject of one experiment is Aspergillus fumigatus. Nature of the experiment: Antifungal activity against Aspergillus fumigatus ATCC 96918 after 24 hrs by twofold serial dilution method. Conditions: ATCC 96918, 24 h. The procedure, abridged:
(§1)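 A fungal spore suspension was made in sterile distilled water from a 1-day-old culture grown on Sabouraud agar, then tested against serial dilutions of compounds (DMSO stocks) to determine MIC.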

The next experiment concerns Candida albicans. Nature of the experiment: Antifungal activity against Candida albicans ATCC 76615 after 24 hrs by twofold serial dilution method. The following applies: ATCC 76615, 24 h. The procedure, abridged:
as §1

A further experiment concerns Bacillus. The experiment in a line: Antibacterial activity against Bacillus proteus ATCC 13315 after 24 hrs by twofold serial dilution method. The following applies: ATCC 13315, 24 h. The procedure, abridged: (§2)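 Each bacterial suspension was adjusted with sterile saline to 1 × 10⁵ CFU. Compounds were first dissolved in DMSO as stock solutions, then diluted in Mueller–Hinton broth in twofold steps (8, 4, 2, 1, 0.5, 0.25). Dilutions were inoculated and incubated at 37 °C for 24 h, and MIC was read. DMSO plus inoculum without drug served as a solvent control.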

The test system of another experiment is Pseudomonas aeruginosa. The experiment in a line: Antibacterial activity against Pseudomonas aeruginosa ATCC 27853 after 24 hrs by twofold serial dilution method. The following applies: ATCC 27853, 24 h. The procedure, abridged: as §2
The test system of a further experiment is Bacillus subtilis. The experiment in a line: Antibacterial activity against Bacillus subtilis ATCC 21216 after 24 hrs by twofold serial dilution method. The following applies: ATCC 21216, 24 h. The procedure, abridged:
as §2

For experiment [1], the system named is Staphylococcus aureus. Nature of the experiment: Antibacterial activity against Staphylococcus aureus ATCC 6538 after 24 hrs by twofold serial dilution method. Conditions: ATCC 6538, 24 h. The procedure, abridged: as §2
Another experiment concerns Escherichia coli. The experiment in a line: Antibacterial activity against Escherichia coli ATCC 8099 after 24 hrs by twofold serial dilution method. The following applies: ATCC 8099, 24 h. The procedure, abridged: as §2
For experiment [2], the system named is Staphylococcus aureus. Nature of the experiment: Antibacterial activity against methicillin-resistant Staphylococcus aureus N315 after 24 hrs by twofold serial dilution method. Conditions: N315, 24 h. The essentials: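 Compounds were dissolved in DMSO as stock, then diluted twofold in Mueller–Hinton broth. Chloromycin and norfloxacin were run as reference drugs. The inoculum was adjusted in sterile saline to 1 × 10⁵ CFU, and a DMSO-plus-inoculum well served as solvent control. Plates were incubated at 37 °C for 24 h and read as MIC.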

The structures appear in SMILES notation. Converted amounts (≈) assume the structure as drawn.

In general, MIC refers to the lowest concentration found to suppress growth. In the case of `OC(Cn1c[n+](Cc2ccc(Cl)cc2Cl)cn1)(Cn1c[n+](Cc2ccc(Cl)cc2Cl)cn1)c1ccc(F)cc1F.[I-].[I-]`, the minimum inhibitory concentration (MIC) is 32 µg/mL with Aspergillus fumigatus; 64 µg/mL in the experiment on Candida albicans; 4 µg/mL with Bacillus; 32 µg/mL against Pseudomonas aeruginosa; 64 µg/mL against Bacillus subtilis; 16 µg/mL against Staphylococcus aureus [1]. Further, the MIC against Escherichia coli was 4 µg/mL; in the experiment with Staphylococcus aureus [2] it was 64 µg/mL.
Turning to `CCCCCCCC[n+]1cnn(Cc2ccc(F)cc2F)c1.[Br-]`, the minimal inhibitory concentration (MIC) with Aspergillus fumigatus was 32 µg/mL; with Candida albicans it was 32 µg/mL; in the experiment on Bacillus it was 8 µg/mL; against Pseudomonas aeruginosa, 16 µg/mL; with Bacillus subtilis, 64 µg/mL; against Staphylococcus aureus [1], 8 µg/mL. Moreover, the MIC in the experiment on Escherichia coli and with Staphylococcus aureus [2] was 16 µg/mL each time.
Turning to `O=C1c2cccc3c(Br)ccc(c23)C(=O)N1CCCBr`, the MIC is 128 µg/mL (≈ 322 µM) with Aspergillus fumigatus; greater than 256 µg/mL against Candida albicans; greater than 256 µg/mL against Bacillus; greater than 256 µg/mL in the experiment on Pseudomonas aeruginosa; greater than 256 µg/mL in the experiment with Bacillus subtilis; 128 µg/mL (≈ 322 µM) with Staphylococcus aureus [1]. For the same compound, the MIC in the experiment on Escherichia coli is 256 µg/mL (≈ 645 µM); in the experiment on Staphylococcus aureus [2] it was greater than 256 µg/mL.
Take `Fc1ccc(Cn2c[n+](Cc3ccc(Cl)cc3Cl)cn2)c(F)c1.[Br-]`: the MIC in the experiment on Aspergillus fumigatus is greater than 256 µg/mL; in the experiment with Candida albicans, greater than 256 µg/mL; in the experiment on Bacillus it was 64 µg/mL; in the experiment with Pseudomonas aeruginosa it was 128 µg/mL; with Bacillus subtilis it was 128 µg/mL; in the experiment with Staphylococcus aureus [1], greater than 256 µg/mL. The minimum inhibitory concentration (MIC) is 128 µg/mL against Escherichia coli and greater than 256 µg/mL in the experiment with Staphylococcus aureus [2].
In the case of `Fc1ccc(Cn2cncn2)c(F)c1`, the MIC with Aspergillus fumigatus, in the experiment on Candida albicans, in the experiment with Bacillus, against Pseudomonas aeruginosa, in the experiment with Bacillus subtilis and in the experiment on Staphylococcus aureus [1] was greater than 256 µg/mL in each case. Also, the MIC in the experiment with Escherichia coli and against Staphylococcus aureus [2] was greater than 256 µg/mL in each case.
`OC(Cn1c[n+](Cc2ccccc2)cn1)(Cn1c[n+](Cc2ccccc2)cn1)c1ccc(F)cc1F.[Br-].[Br-]`: the MIC in the experiment on Aspergillus fumigatus was found to be 128 µg/mL; in the experiment with Candida albicans, 256 µg/mL; in the experiment with Bacillus, 128 µg/mL; in the experiment with Pseudomonas aeruginosa, 128 µg/mL; against Bacillus subtilis, 256 µg/mL; against Staphylococcus aureus [1], 256 µg/mL. The MIC with Escherichia coli worked out at 256 µg/mL; against Staphylococcus aureus [2], 128 µg/mL.
As to `OC(Cn1c[n+](Cc2ccc(F)cc2F)cn1)(Cn1c[n+](Cc2ccc(F)cc2F)cn1)c1ccc(F)cc1F.[Br-].[Br-]`, the MIC is greater than 256 µg/mL against Aspergillus fumigatus; 128 µg/mL in the experiment with Candida albicans; 128 µg/mL against Bacillus; greater than 256 µg/mL against Pseudomonas aeruginosa; 256 µg/mL against Bacillus subtilis; 64 µg/mL in the experiment with Staphylococcus aureus [1]. Further, the MIC in the experiment on Escherichia coli was 64 µg/mL; against Staphylococcus aureus [2], 256 µg/mL.
In the case of `OC(Cn1c[n+](Cc2ccc(Cl)cc2)cn1)(Cn1c[n+](Cc2ccc(Cl)cc2)cn1)c1ccc(F)cc1F.[Cl-].[Cl-]`, the MIC against Aspergillus fumigatus worked out at 64 µg/mL; in the experiment on Candida albicans it was 256 µg/mL; against Bacillus, 256 µg/mL; against Pseudomonas aeruginosa it was 16 µg/mL; in the experiment with Bacillus subtilis, 256 µg/mL; in the experiment on Staphylococcus aureus [1], 64 µg/mL. The MIC in the experiment on Escherichia coli was 256 µg/mL; with Staphylococcus aureus [2] it was greater than 256 µg/mL.
As for `OC(Cn1cncn1)(Cn1cncn1)c1ccc(F)cc1F` [FLUCONAZOLE], the figures for the minimum inhibitory concentration (MIC) with Aspergillus fumigatus and in the experiment on Candida albicans were 256 µg/mL (≈ 836 µM) and 0.5 µg/mL (≈ 1.63 µM), respectively.
As for `OC(Cn1c[n+](Cc2ccc(Cl)cc2Cl)cn1)(Cn1c[n+](Cc2ccc(Cl)cc2Cl)cn1)c1ccc(F)cc1F.[Br-].[Br-]`, the MIC against Aspergillus fumigatus was found to be 128 µg/mL; in the experiment on Candida albicans it was 64 µg/mL; with Bacillus, 4 µg/mL; in the experiment with Pseudomonas aeruginosa, 64 µg/mL; against Bacillus subtilis it was 32 µg/mL; against Staphylococcus aureus [1], 64 µg/mL. The results for the MIC against Escherichia coli and against Staphylococcus aureus [2] were 16 µg/mL and 64 µg/mL, respectively.
With `BrCCOc1ccc2ccccc2c1`, the MIC was greater than 256 µg/mL in the experiment on Aspergillus fumigatus; greater than 256 µg/mL with Candida albicans; greater than 256 µg/mL against Bacillus; greater than 256 µg/mL against Pseudomonas aeruginosa; greater than 256 µg/mL in the experiment on Bacillus subtilis; 256 µg/mL (≈ 1020 µM) in the experiment on Staphylococcus aureus [1]. For the same compound, the MIC against Escherichia coli is 256 µg/mL (≈ 1020 µM); against Staphylococcus aureus [2] it was greater than 256 µg/mL.
Take `CCn1cc(C(=O)O)c(=O)c2cc(F)c(N3CCNCC3)cc21` [NORFLOXACIN]: the MIC in the experiment on Bacillus amounted to 1 µg/mL (≈ 3.13 µM); with Pseudomonas aeruginosa, 2 µg/mL (≈ 6.26 µM); in the experiment on Bacillus subtilis it was 1 µg/mL (≈ 3.13 µM); in the experiment on Staphylococcus aureus [1] it was 8 µg/mL (≈ 25.1 µM); with Escherichia coli, 0.5 µg/mL (≈ 1.57 µM); in the experiment on Staphylococcus aureus [2], 1 µg/mL (≈ 3.13 µM).
For the compound `CCCC[n+]1cnn(CC(O)(Cn2c[n+](CCCC)cn2)c2ccc(F)cc2F)c1.[Br-].[Br-]`, the MIC in the experiment with Aspergillus fumigatus was greater than 256 µg/mL; in the experiment with Candida albicans it was 128 µg/mL; against Bacillus it was 256 µg/mL; in the experiment with Pseudomonas aeruginosa, 256 µg/mL; against Bacillus subtilis, greater than 256 µg/mL; with Staphylococcus aureus [1] it was greater than 256 µg/mL. The values for the minimal inhibitory concentration (MIC) with Escherichia coli and against Staphylococcus aureus [2] were 128 µg/mL and greater than 256 µg/mL, respectively.
In the case of `OC(Cn1c[n+](Cc2ccc(Cl)c(Cl)c2)cn1)(Cn1c[n+](Cc2ccc(Cl)c(Cl)c2)cn1)c1ccc(F)cc1F.[Cl-].[Cl-]`, the MIC worked out at 128 µg/mL in the experiment with Aspergillus fumigatus; 4 µg/mL with Candida albicans; 8 µg/mL with Bacillus; 16 µg/mL in the experiment with Pseudomonas aeruginosa; 32 µg/mL in the experiment with Bacillus subtilis; 8 µg/mL with Staphylococcus aureus [1]. Moreover, the MIC in the experiment on Escherichia coli came out at 32 µg/mL; against Staphylococcus aureus [2], 64 µg/mL.
`CCCCCCCCCCCCCCCC[n+]1cnn(CC(O)(Cn2c[n+](CCCCCCCCCCCCCCCC)cn2)c2ccc(F)cc2F)c1.[Br-].[Br-]`: the MIC against Aspergillus fumigatus is greater than 256 µg/mL; with Candida albicans it was 4 µg/mL; against Bacillus, 256 µg/mL; against Pseudomonas aeruginosa, 128 µg/mL; in the experiment on Bacillus subtilis, 128 µg/mL; against Staphylococcus aureus [1], 8 µg/mL. Further, the MIC in the experiment on Escherichia coli worked out at 8 µg/mL; in the experiment with Staphylococcus aureus [2] it was 128 µg/mL.
For `O=[N+]([O-])c1ccc(C[n+]2cnn(CC(O)(Cn3c[n+](Cc4ccc([N+](=O)[O-])cc4)cn3)c3ccc(F)cc3F)c2)cc1.[Br-].[Br-]`, the MIC was determined as 128 µg/mL against Aspergillus fumigatus; 128 µg/mL against Candida albicans; 128 µg/mL against Bacillus; 128 µg/mL against Pseudomonas aeruginosa; 128 µg/mL in the experiment on Bacillus subtilis; 64 µg/mL against Staphylococcus aureus [1]. The figures for the MIC with Escherichia coli and in the experiment on Staphylococcus aureus [2] were 64 µg/mL and 256 µg/mL, respectively.
`O=C1c2cccc3c(Br)ccc(c23)C(=O)N1CCCCCCn1cncn1`: the MIC against Aspergillus fumigatus, in the experiment on Candida albicans, against Bacillus, in the experiment with Pseudomonas aeruginosa, against Bacillus subtilis and against Staphylococcus aureus [1] was greater than 256 µg/mL in each case. Further, the MIC against Escherichia coli and against Staphylococcus aureus [2] was greater than 256 µg/mL throughout.
As for `OC(Cn1c[n+](Cc2ccccc2Cl)cn1)(Cn1c[n+](Cc2ccccc2Cl)cn1)c1ccc(F)cc1F.[Cl-].[Cl-]`, the MIC in the experiment on Aspergillus fumigatus was 32 µg/mL; against Candida albicans, 128 µg/mL; in the experiment on Bacillus, 8 µg/mL; against Pseudomonas aeruginosa it was greater than 256 µg/mL; with Bacillus subtilis, 256 µg/mL; with Staphylococcus aureus [1], 32 µg/mL. The MIC was determined as 128 µg/mL in the experiment on Escherichia coli and 256 µg/mL in the experiment on Staphylococcus aureus [2].
With `OC(Cn1c[n+](Cc2cccc(Cl)c2)cn1)(Cn1c[n+](Cc2cccc(Cl)c2)cn1)c1ccc(F)cc1F.[Cl-].[Cl-]`, the MIC against Aspergillus fumigatus amounted to 256 µg/mL; in the experiment on Candida albicans, 4 µg/mL; against Bacillus, 128 µg/mL; against Pseudomonas aeruginosa, 64 µg/mL; with Bacillus subtilis, 64 µg/mL; against Staphylococcus aureus [1], 4 µg/mL. For the same compound, the MIC with Escherichia coli and against Staphylococcus aureus [2] was 32 µg/mL in each case.
